Screens (PubChem BioAssay)
PTEN del growth: growth suppressors of cells with PTEN tumor suppressor deletion | 1.2% of 140,000 active | viability, % at 10 µM | AID 827 | HCT116 PTEN-null viability, CellTiter-Glo, 60 h; hits give low values;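 active = viability at or below a set limit, 4 SD under the median of all tested compounds, cut at about 3.7% in these data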;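 note: PTEN knockout HCT116 line with beta catenin targeted HCT116 as companion control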
Dynein transport: blocks dynein driven cargo transport along microtubules; 3617.4 mouse cells, GR-EGFP nuclear translocation imaging; test concentration mostly 20 µM; stimulated with dexamethasone, 1 µM; hits give low values; 0.47% of 220,000 active; z-score, hits read low; AID 1381;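 active = plate z-score of nuclear minus cytoplasmic receptor signal below a set negative limit, without overly bright fluorescence or cell loss, cut at about -3.5 in these data, passing the limit was not always enough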;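 note: z-score of nuclear minus cytoplasmic ring GR-EGFP intensity difference per well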
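Buffer or medium: tet-free medium with charcoal-stripped serum / Also added: dexamethasone agonist, 1.0 µM final, for 30 min / Timing: induction 48 h, compound 1 h, agonist 30 min / Measured by: high-content fluorescence imaging after fixation / Read-out: nuclear-to-cytoplasmic GR-EGFP distribution per well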
Lmaj promast: reduces viability of Leishmania major promastigotes; resazurin fluorescence viability; inhibition, % at 10 µM; 9% of 200,000 active; in the data active = inhibition above about 50%;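 note: promastigotes grown with compound for 44 hours at 28 °C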
bCat KO growth: beta-catenin-lacking colon tumor cell growth suppression; HCT116 beta-catenin knockout viability, CellTiter-Glo, 60 h; hits give low values; viability, % at 10 µM; 1.5% of 140,000 active; AID 818;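 active = viability at or under a set limit, the compound median less 4 SD, cut at about 6% in these data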;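 note: 0% = Hyamine 1622 control at 20 µM and 100% = untreated cell control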
Autophagy HCS: autophagy modulation, high-content screen. MEF GFP-LC3 puncta imaging; test concentration mostly 10 µM. calls only at 10 µM (by protocol). 0.98% of 190,000 active. AID 463193;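 active = percentage of spot-positive cells more than 3 SD above its plate mean, without a fluorescence outlier flag or 80% toxicity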;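 note: spot-positive cell cutoff set from DMSO-treated cells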
L major 1uM: L. major promastigote growth inhibition, 1 uM repeat | inhibition, % at 1 µM | shares compounds with Lmaj promast | resazurin fluorescence, 48 h | AID 1258 | 13% of 1,100 active;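 active = inhibition above about 50% in both repeat tests, limit read from the data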
An asterisk follows results filed as active; i = inactive; / = no result shown. Most compounds without a hit are left out; they make up all but 9.2% or so of the library.

SMILES	PTEN del growth	Dynein transport	Lmaj promast	bCat KO growth	Autophagy HCS	L major 1uM
COc1ccc(NC(=O)COc2ccc(CNCCCN3CCOCC3)cc2OC)cc1	88	-0.078	-2	88	i	/
CCc1ccc(OCCOCC(O)CNC2CCCC2)cc1 (stereo not drawn)	/	-1.2	60*	/	i	4
CCCNCC1C(Oc2ccc(Cl)cc2)C(=O)N1c1ccccc1C (stereo not drawn)	64	0.3	91*	70	i	-12
O=C(N/N=C/c1ccccc1OCc1ccccc1Cl)c1cccnc1	/	-0.9	91*	/	i	-11
COc1ccc(-n2cc(-c3ccc(OC(F)F)cc3)[n+]3c2CCCCC3)cc1	/	1.2	99*	/	i	-12
COc1cccc(/C=N/NC(=O)CSc2ccccc2C)c1OC	104	-0.64	-7	107	i	/
COc1cccc(N2CCN(C(=O)c3ccc(N4C(=O)NC5CC4(C)Oc4ccccc45)cc3)CC2)c1 (stereo not drawn)	82	-0.28	73*	92	i	-10
Cc1[nH]n(-c2ccc(Cl)cc2)c(=O)c1C(=O)c1ccccc1	/	-0.21	-9	/	i	/
CC(C)(C)C(=O)[C@@H]1[C@@H]2C(=O)N(Cc3ccccc3)C(=O)[C@@H]2[C@H]2c3ccccc3C=CN12	91	-2.2	68*	89	i	-8
CCCn1c(SCC(=O)N2CCCC(C)C2)nnc1-c1ccccn1 (stereo not drawn)	/	-0.25	-2	/	i	/
COC(CN(C)C(C(=O)NC1CCCCC1)c1ccccc1)OC (stereo not drawn)	/	0.54	-6	/	i	/
CCCCSc1nnc([C@H](CC(C)C)NC(=O)OC(C)(C)C)o1	73	1.3	76*	64	i	30
c1ccc2c(CSCCc3ccncc3)cccc2c1	78	-0.76	99*	72	i	8
COc1ccc(CCNC(=O)C2CCN(Cc3nc(-c4ccccc4C)oc3C)CC2)cc1OC	74	-0.13	10	74	i	/
CCOc1ccc(Nc2nc(N)nc(CN3CCN(c4ccccc4F)CC3)n2)cc1	/	-0.8	52*	/	i	/
CCOC(=O)C1CCCN(c2ccc(NC(=O)c3snc4c(=O)[nH]cnc34)cc2)C1 (stereo not drawn)	83	0.11	76*	93	i	14
O=C1c2ccccc2C(=O)C12Cc1ccccc1N1CCN(c3ccccc3)CC12 (stereo not drawn)	72	0.88	65*	84	i	67*
Nc1nnc(-c2ccco2)s1	94	1.8	-2	95	i	/
CCOC(=O)c1sc(NC(=O)CN2CCCC2)c(C(=O)OCC)c1C	56	-0.94	93*	46	i	-14
O=S(=O)(Nc1ccc(Cl)cc1)c1ccc(N2CCOCC2)c(NC(=S)NC2CC2)c1	/	0.12	-1	/	i	/
CC(C)c1ccc(-n2nc3ccc(N)cc3n2)cc1	/	-0.38	12	/	i	/
Cc1c(-c2ncn[nH]2)sc(C#N)c1-c1ccccc1	/	-0.7	-9	/	i	/
COc1cccc(NC(=O)Cn2c(=O)n(CCC(=O)NC3CCN(Cc4ccccc4)CC3)c(=O)c3ccccc32)c1	/	2.6	/	/	/	/
O=C(CCl)Nc1cccc(-c2cnc3ccccc3n2)c1	3.0*	-1.4	100*	5.1*	i	77*
c1ccc(CN2CCN(C3=Nc4cccc5cccc3c45)CC2)cc1	13	-0.41	98*	14	i	46
SMILES	PTEN del growth	Dynein transport	Lmaj promast	bCat KO growth	Autophagy HCS	L major 1uM
c1ccc(-n2nnnc2Oc2cccc3cccnc23)cc1	25	0.35	63*	49	i	-12
COc1ccc(NS(=O)(=O)c2cc(C)ccc2NC(=O)c2cc(C)oc2C)cc1	12	-0.97	52*	11	i	19
COc1ccccc1NS(=O)(=O)c1cccc(NC(=O)c2ccc3ccccc3n2)c1	51	2	43	65	i	/
c1ccc2c(c1)CCOC2CNCCCN1CCCCC1 (stereo not drawn)	82	1	56*	80	i	-5
CCOC(=O)N1CCN(Cc2ccccc2Cl)CC1	96	0.52	-5	92	i	/
Cc1cc(N2CCN(C)CC2)nc2ccc(NC(=S)NC3CC3)cc12	/	2.5	22	/	i	/
O=C(/C=C/c1cccc([N+](=O)[O-])c1)NCCN1C(=O)S/C(=C\c2cccnc2)C1=O	/	-0.62	60*	/	i	6
COc1ccc(-c2nn3c(-c4ccccc4)nnc3s2)cc1	80	-1	-4	91	i	/
COC(=O)C1=C(N)N(c2ccc(F)cc2)C2=C(C(=O)CCC2)C1c1ccc2c(c1)OCO2 (stereo not drawn)	79	1.4	72*	79	i	15
Cc1ccc(NC(=O)Cn2ccc([N+](=O)[O-])n2)cc1C	/	-0.19	-2	/	i	/
Cc1ccc(N2CC(C(=O)OCC(=O)Nc3ccccc3F)CC2=O)cc1 (stereo not drawn)	/	0.98	-3	/	i	/
c1ccc(COn2nnc3ccccc32)c(COn2nnc3ccccc32)c1	65	-0.093	87*	83	i	-9
CC(C)n1nnnc1SCC(=O)Nc1ccccc1N1CCOCC1	92	/	/	94	/	/
CC(C)Cn1c(SCC(=O)N2CCCCC2)nc2ccccc2c1=O	83	2.7	24	73	i	/
O=C(O)/C=C/C(=O)NC1CCS(=O)(=O)C1 (stereo not drawn)	100	0.19	61*	98	i	-13
Cc1cccc(-n2c(SCc3cc(=O)n4ccsc4n3)nc3ccccc32)c1	72	0.65	92*	80	i	-13
CCOc1ccccc1OCCOCCOc1c(Cl)cccc1Cl	92	0.3	34	87	i	/
CSc1ccc(OC2CCN(Cc3ccccc3)CC2)cc1	83	1	94*	94	i	/
CN(C)CCNc1c2c(c(C#N)c3nc4ccccc4n13)CCCC2	24	-0.36	54*	8	i	-16
Cc1ccc(-n2nc3ccc(N)cc3n2)cc1	79	-0.16	84*	90	i	-16
Cc1ccc(N(CC(O)Cn2c3ccccc3c3ccccc32)S(C)(=O)=O)cc1 (stereo not drawn)	81	0.25	41	65	i	/
CC(=O)Oc1c(C)cc(O)c2ccccc12	37	-0.45	82*	35	i	2
CN(C)CCOC(C1CCCCC1)C1CCCCC1	24	-0.27	50*	27	i	/
CCOc1ccc(N2C(=O)CC(NNc3nc4ccccc4s3)C2=O)cc1 (stereo not drawn)	/	-0.66	/	/	/	/
Cc1nc2c(-c3ccc(F)cc3)c(C)nn2c(C)c1CCC(=O)N1CCC(Cc2ccccc2)CC1	74	1.2	-1	58	i	/
Cc1ccc(-c2nc(CSCC(=O)NCCN3CCN(Cc4ccccc4)CC3)c(C)o2)cc1	57	3.3	52*	36	i	-26
CCN(CC)CCNC(=O)c1[nH]c2ccc(OCc3ccccc3)cc2c1C	/	i	100*	/	i	-17
